High-throughput results deposited in PubChem by several laboratories.
MsrA act = bovine MsrA enzyme activators, primary screen, biochemical, absorbance, HTS; Methionine sulfoxide reductase A (Bos taurus); purified bovine MsrA, absorbance read-out; activation, % at 10.6 µM; hit rate 0.3% among 360,000; AID 602163, 2012; in the data active = activation above about 7.5%;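 note: 0% = vehicle and 100% = reference activator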
procasp7 counter = procaspase-7 activators, primary screen, counter-screen for procaspase-3 activator project, biochemical, absorbance, HTS, human; Caspase-7 (Homo sapiens), P55210; recombinant procaspase-7, Ac-DEVD-pNA absorbance 405 nm; D23A/D198A/D206A triple mutant, cannot self-cleave; scale: DMSO 0, 5 µM enzyme 100; activation, % at 8.5 µM; hit rate 0.093% among 330,000;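 active = percent activation above the screen-wide mean plus 3 SD, cut at about 25% in these data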
Target sequence (P55210 whole entry D23A/D198A/D206A): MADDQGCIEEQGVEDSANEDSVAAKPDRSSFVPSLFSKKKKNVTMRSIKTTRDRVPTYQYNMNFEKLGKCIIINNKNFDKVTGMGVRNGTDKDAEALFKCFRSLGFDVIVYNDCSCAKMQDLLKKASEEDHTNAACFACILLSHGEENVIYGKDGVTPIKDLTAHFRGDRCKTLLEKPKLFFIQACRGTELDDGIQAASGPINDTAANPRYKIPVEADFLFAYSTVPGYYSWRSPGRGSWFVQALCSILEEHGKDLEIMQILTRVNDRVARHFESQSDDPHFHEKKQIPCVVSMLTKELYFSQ
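Assay system: Uncleavable procaspase-7 mutant enzyme; Input: 2 µM procaspase-7 mutant as dispensed; Also added: DEVD-pNA substrate; Medium: Zinc-free HEPES pH 7.4 with 300 mM NaCl, 0.01% Triton X-100; Timing: 1 h compound preincubation, 2 h substrate cleavage, 25 °C; Measured by: Epi-absorbance of released pNA at 405 nm, two timepoints.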
Bfl-1 A1 inh = caspase 3/7 activation in MEF A1-2A-BIM cells, primary screen, A1 inhibitor project, cell-based, luminescence, HTS; Caspase-Glo 3/7 luminescence, 3 h; percent of clofoctol response, vehicle zero; caspase activation, % (no concentration beside the values); hit rate 0.066% among 330,000; AID 2462, 2010;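 active = over half of replicate activation scores above 10%, or exactly half above 10 with the replicate mean above 10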
MsrA inh = bovine MsrA enzyme inhibitors, primary screen, biochemical, absorbance, HTS | purified bovine MsrA, absorbance read-out | inhibition, % at 15.5 µM | hit rate 0.75% among 360,000 | AID 651718, 2012; in the data active = inhibition above about 4.5%;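 note: 0% = vehicle wells with enzyme and 100% = reference inhibitor wells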
procasp3 activ = activators of human procaspase-3 D3A mutant, primary screen, biochemical, absorbance, PC-3 D3A mutant, single concentration. Caspase-3 (Homo sapiens), P42574. recombinant procaspase-3 D3A, Ac-DEVD-pNA absorbance 405 nm. activation, % at 8.5 µM. hit rate 0.11% among 330,000. AID 463141, 2010;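 active = activation above the mean of all tested compounds plus 3 SD, cut at about 21% in these data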;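 note: 0% = DMSO alone and 100% = DMSO wells spiked with extra 5 µM PC-3 D3A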
Target sequence (P42574 whole entry D9A/D28A/D175A): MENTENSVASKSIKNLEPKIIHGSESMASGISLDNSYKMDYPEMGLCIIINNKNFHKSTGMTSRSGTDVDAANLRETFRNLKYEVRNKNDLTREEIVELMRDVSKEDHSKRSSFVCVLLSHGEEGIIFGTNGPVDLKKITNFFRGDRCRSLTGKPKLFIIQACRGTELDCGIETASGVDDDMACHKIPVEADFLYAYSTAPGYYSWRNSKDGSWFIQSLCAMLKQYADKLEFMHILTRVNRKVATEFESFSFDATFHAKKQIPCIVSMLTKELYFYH
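Test system: Procaspase-3 D3A mutant; medium: Zinc-free HEPES/NaCl buffer with 0.01% Triton X-100 at pH 7.4; reagent: DEVD-pNA substrate; doses: one concentration, 8.5 µM nominal, 0.8% DMSO; times: 1 h preincubation plus 2 h reaction at 25 °C; signal: Epi-absorbance at 405 nm of released p-nitroaniline, 0 and 120 min; replicates: singlicate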
PC3 D3A act = procaspase-3 activators, counter-screen for dual procaspase-3/7 activator project, biochemical, absorbance, PC-3 D3A mutant, human; shares compounds with procasp7 counter; recombinant PC-3 D3A, Ac-DEVD-pNA absorbance 405 nm; aspartates 9, 28, 175 changed to alanine; 100% = enzyme control; activation, % at 8.5 µM; 290 tested, under 10 active;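 active = mean percent activation across triplicates above a set limit taken from the earlier primary procaspase-3 screen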;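 note: 0% = DMSO wells and 100% = DMSO wells with 5 µM added PC-3 D3A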
PC7 dual conf = activation of procaspase-7 enzyme – biochemical, absorbance, human, dual procaspase-3/-7 activator project, confirmation; shares compounds with procasp7 counter; recombinant procaspase-7, Ac-DEVD-pNA absorbance 405 nm; D23A/D198A/D206A mutant that cannot self-cleave; activation, % at 8.5 µM; 290 tested, under 10 active;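 active = mean activation above a set limit carried over from the earlier primary screen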;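 note: 0% = DMSO only and 100% = DMSO with added 5 µM PC-7 enzyme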
* hit, by the source's call; nt = no result shown. Sampled rows, rich in hits. Any-hit rate of the full collection: about 1.2%.

SMILES | MsrA act | procasp7 counter | Bfl-1 A1 inh | MsrA inh | procasp3 activ | PC3 D3A act | PC7 dual conf
CC12CN3CC(C)(CN(C1)C3c1ccc(Cl)cc1Cl)C2O (configuration not stated) | 1.0 | 5.8 | -0.7 | 0.1 | -0.6 | nt | nt
COc1cc(-c2nnc(-c3cccs3)o2)cc(OC)c1OC | -1.4 | 5.1 | 0.3 | 0.6 | 0.2 | nt | nt
O=C(NCCN1CCOCC1)C(=O)c1c[nH]c2ccccc12 | -4.0 | 30.4* | 0.9 | 1.2 | 1.3 | 1.8 | 1.7
CCCCNC(=O)c1cc2c(=O)n3cccc(C)c3nc2s1 | -6.5 | 8.4 | -9.0 | 0.3 | 3.2 | nt | nt
C[C@H]1[C@@H]2C[C@@]3(O[C@H](c4ccccn4)N=C3C[C@@H]1c1ccccc1)N(Cc1ccncc1)C2=O | nt | nt | nt | -1.1 | nt | nt | nt
Cc1cccc2cc3c(NC(=O)C(C)(C)C)nn(CC(C)C)c3nc12 | -2.1 | 35.3* | 1.3 | -0.3 | 36.3* | -29.2 | -35.8
COC(=O)C1=C(C)NC(C)=C(C(=O)OC)C1C(=O)OCCN1C(=O)c2ccccc2C1=O | -3.1 | 44.4* | 0.8 | 0.0 | -13.0 | 1.6 | -0.1
COc1ccc(CNC(=O)C(c2ccc(C)o2)N(C(=O)c2snc(C(N)=O)c2N)c2ccccc2OC)cc1 (configuration not stated) | -0.5 | 26.3* | 0.3 | 1.7 | -104.6 | -25.1 | -24.0
c1ccc2c(-c3c[nH]c4ccccc34)c3ccccc3nc2c1 | -3.1 | 33.5* | -0.9 | -0.1 | 15.5 | -10.5 | -9.8
C=CCSc1nnc(-c2cc3c(s2)-c2ccccc2CC3)o1 | -12.4 | 27.7* | 0.4 | 0.1 | 18.1 | -28.9 | -27.3
O=C1NCCCC1C(=O)N/N=C/c1cc([N+](=O)[O-])ccc1O (configuration not stated) | -4.9 | -22.0 | 0.0 | 3.9 | -4.0 | nt | nt
Nc1ccc(-c2nnnn2-c2ccc(N)cc2)cc1 | -2.3 | 9.1 | 2.3 | -1.1 | 3.8 | nt | nt
COc1ccc(Cl)cc1N=Cc1c(O)c2ccccc2oc1=O | -1.4 | 41.7* | 0.5 | -1.0 | 19.3 | -5.1 | -4.3
C#CCNC(=O)C[C@@H]1C[C@@]2(C(=O)OCC)CCCC=C2N(Cc2ccc(Cl)cc2Cl)C1=O | -2.7 | nt | nt | 0.6 | nt | nt | nt
O=C(CSCc1ccc(Cl)cc1)N/N=C/c1ccc(OCC(=O)Nc2ccccc2)cc1 | 2.1 | 28.5* | 0.3 | 0.6 | 1.6 | 0.0 | 0.6
O=C(N/N=C/c1cccnc1)c1cc(-c2cccs2)nc2ccccc12 | -0.4 | 6.7 | -0.2 | 3.6 | 2.1 | nt | nt
O=C(N[C@@H](Cc1cccnc1)C(=O)N1CCC[C@H]1C(=O)NCCc1ccccc1Cl)C1CCCC1 | nt | nt | nt | 0.1 | nt | nt | nt
OC[C@@H]1[C@@H](c2ccc(F)cc2)C(c2ccccc2)=NN1c1ccccc1 | 1.3 | 34.3* | nt | 0.1 | 30.4* | -30.4 | -34.9
Cc1ccc2nc(-c3ccc(NC(=O)CCS(=O)(=O)c4ccccc4)cc3)sc2c1 | -0.8 | -7.2 | -5.9 | 1.8 | -12.1 | nt | nt
Cn1nc(C(=O)NNC(=O)c2cccc(Cl)c2)c2ccccc2c1=O | -4.0 | 25.9* | 0.4 | 0.8 | 10.1 | 2.4 | -0.8
COc1ccc(-c2nnc(-c3ccc(N(C)C)cc3)o2)cc1 | -7.8 | -11.0 | 1.5 | 0.6 | -3.5 | nt | nt
CCn1nccc1NC(=O)c1csc([C@@H]2C[C@H](O)[C@@H](CO)O2)n1 | -1.1 | nt | nt | -1.1 | nt | nt | nt
CN1CCCCC(NC(=O)CSc2ccccc2)C1=O (configuration not stated) | nt | nt | nt | 0.4 | nt | nt | nt
Nc1c(S(=O)(=O)c2cccs2)c2nc3ccccc3nc2n1Cc1cccs1 | -0.6 | 77.7* | 0.3 | 0.7 | 81.6* | -11.1 | -21.4
O=C(C=Cc1cccs1)c1cccs1 | -2.3 | nt | nt | 0.7 | nt | nt | nt
SMILES | MsrA act | procasp7 counter | Bfl-1 A1 inh | MsrA inh | procasp3 activ | PC3 D3A act | PC7 dual conf
O=C(N/N=C/c1c[nH]c2ccccc12)c1cc(-c2ccc3ccccc3c2)n[nH]1 | -8.6 | 30.6* | 0.0 | 1.7 | 9.3 | 2.9 | -1.2
Cc1ccc(Cn2cccc(-c3nc4ccccc4s3)c2=O)cc1 | -3.3 | 43.2* | -0.3 | 1.1 | 11.4 | -29.5 | -34.4
COc1ccc(/C=C2\OC(=O)c3c(OC)cccc32)cc1OC | 0.1 | 89.3* | 0.5 | 2.6 | -19.4 | -27.4 | -35.3
CCOc1ccccc1N=Cc1c(O)c2ccccc2oc1=O | -3.3 | 34.7* | 2.3 | -0.2 | 20.5 | -30.0 | -34.4
O=C(NCc1cc(C(F)(F)F)ccc1Cl)c1cccc2c1C(=O)c1ccc(-c3ccc(OC(F)(F)F)cc3)cc1S2(=O)=O | nt | 3.5 | 0.3 | nt | 0.3 | nt | nt
CCCCCN(C(=O)CCC(=O)OC(C)C(=O)c1ccc(CC)cc1)c1c(N)n(CCCC)c(=O)[nH]c1=O (configuration not stated) | -0.3 | nt | nt | -0.1 | nt | nt | nt
NS(=O)(=O)c1ccc(N2N=C(c3ccccc3)CC2c2cccc(Br)c2)cc1 (configuration not stated) | -10.8 | 32.0* | nt | 2.5 | 29.0* | -30.6 | -34.5
Fc1ccc(C2CC(c3ccco3)=NN2c2ccccc2)cc1 (configuration not stated) | 1.1 | 36.0* | -1.4 | 1.0 | 32.5* | -28.9 | -36.2
CCCCC(=O)N1CCN(c2nc3ccc(OCC)cc3s2)CC1 | -0.4 | 7.7 | -1.7 | -0.3 | -1.4 | nt | nt
O=C1CC2c3cc(-c4cc5ccccc5o4)ccc3CCN2C(=O)CN1Cc1ccccc1 (configuration not stated) | nt | nt | nt | 2.2 | nt | nt | nt
CC(C)OC(=O)CC(=O)CSc1nc2c(cc1C#N)CCCCC2 | -1.0 | 37.2* | -3.5 | 0.1 | 17.7 | -20.1 | -20.8
COc1ccc(/C=N/NC(=S)Nc2ccccc2)cc1COc1ccc(Br)cc1 | -3.8 | -9.1 | -0.1 | 1.8 | -8.6 | nt | nt
CCN(CC)C(=O)c1sc2nc(Cc3ccccc3)[nH]c(=O)c2c1C | -9.8 | 13.6 | 0.1 | 0.6 | 7.3 | nt | nt
CCc1ccc(-n2nc3cc(C)c(N)cc3n2)cc1 | -3.1 | 27.9* | -4.4 | 1.1 | 34.8* | -30.0 | -34.5
